The record followed here is ChEMBL document CHEMBL1629681 (Antimicrob Agents Chemother, 2010).

Common to all, as to format: ADME, organism-based
Data set [1] is described as follows: Cmax in patient with end-stage renal failure undergoing hemodiafiltration at 4 mg/kg, iv after 2 hrs by LC/MS/MS analysis. More on the design: dose 4 mg/kg, route intravenous. The note with it: human, in vivo. The method, boiled down: (§1)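 End-stage renal failure patients on 6-h Genius dialysis, hemodialysis or hemodiafiltration received a single 2-h iv infusion of 4 mg/kg. Venous plasma sampled before dosing and at 1, 2, 3, 4, 6 and 6.5 h from a site other than the infusion line, stored at −20°C. Quantified by LC-MS-MS against a 30 to 5,000 ng/ml calibration, analysed noncompartmentally.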

Data set [2] is described as follows: Cmax in patient with end-stage renal failure undergoing hemodialysis at 4 mg/kg, iv after 2 hrs by LC/MS/MS analysis. The note with it: human, in vivo. More on the design: dose 4 mg/kg, route intravenous. In outline:
as §1

The nature of data set [3]: Cmax in patient with end-stage renal failure undergoing genius system-mediated dialysis at 4 mg/kg, iv after 2 hrs by LC/MS/MS analysis. The note with it: human, in vivo. Also on record: dose 4 mg/kg, route intravenous. The method, boiled down: as §1
The nature of data set [4]: Terminal half life in human with normal renal function. The note with it: in vivo, read-out: beta t1/2 (converted).

The Cmax is the highest concentration seen after dosing.

With `C[C@@H](c1ncncc1F)[C@](O)(Cn1cncn1)c1ccc(F)cc1F` [VORICONAZOLE], the peak concentration (Cmax) in data set [1] was found to be 1900 ng/mL; in data set [2] it was 1700 ng/mL; in data set [3] it was 1800 ng/mL. Besides, the half-life in data set [4] is 420 min.
